Experimental data published in ChEMBL document CHEMBL1828575, “Design, synthesis and antiproliferative activities of biarylolefins based on polyhydroxylated and carbohydrate scaffolds” (Eur J Med Chem, 2011).

Key:
Format in all cases: functional
[1] = system: HT-29; experiment: Cytotoxicity against human HT-29 cells assessed as cellular growth at 10 uM after 48 hrs by SRB assay
In short: (§1)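 NCI60 single-dose screen of cells in RPMI 1640 with 5% FBS and 2 mM L-glutamine, preincubated 24 h at 37 °C, 5% CO₂. Cells were then exposed 48 h to compound added from DMSO stock. TCA-fixed, stained with 0.4% SRB in 1% acetic acid, dye solubilised in 10 mM Tris base and read at 515 nm. Growth is given as percent of untreated control.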

[2] = system: KM12; experiment: Cytotoxicity against human KM12 cells assessed as cellular growth at 10 uM after 48 hrs by SRB assay; in short: as §1
[3] = system: NCI-H522; experiment: Cytotoxicity against human NCI-H522 cells assessed as cellular growth at 10 uM after 48 hrs by SRB assay
In short: (§2)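 NCI-60 panel lines grown in RPMI 1640 with 5% FBS and 2 mM L-glutamine. Plated at 5000–40,000 cells/well and preincubated 24 h at 37 °C, 5% CO₂, with time-zero plates fixed in TCA. Compounds, dissolved in DMSO and diluted in medium, were applied for 48 h. Cells were TCA-fixed (10% final for adherent, 16% for suspension) and stained with 0.4% SRB in 1% acetic acid. Dye was solubilised in 10 mM Tris base and read at 515 nm; growth was expressed as a percentage of untreated control.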

[4] = system: NCI-H322M; experiment: Cytotoxicity against human NCI-H322M cells assessed as cellular growth at 10 uM after 48 hrs by SRB assay; in short: as §2
[5] = Cytotoxicity against human NCI60 cells assessed as cellular growth at 10 uM after 48 hrs by SRB assay relative to untreated control; in short: as §2
[6] = system: K562; experiment: Cytotoxicity against human K562 cells assessed as cellular growth at 10 uM after 48 hrs by SRB assay; in short: as §1
[7] = system: HCT-116; experiment: Cytotoxicity against human HCT116 cells assessed as cellular growth at 10 uM after 48 hrs by SRB assay; in short: as §1
[8] = system: NCI-H460; experiment: Cytotoxicity against human NCI-H460 cells assessed as cellular growth at 10 uM after 48 hrs by SRB assay; in short: as §2
[9] = system: NCI-H226; experiment: Cytotoxicity against human NCI-H226 cells assessed as cellular growth at 10 uM after 48 hrs by SRB assay; in short: as §2
[10] = system: SNB-75; experiment: Cytotoxicity against human SNB75 cells assessed as cellular growth at 10 uM after 48 hrs by SRB assay; in short: as §2
[11] = system: SK-MEL-5; experiment: Cytotoxicity against human SK-MEL-5 cells assessed as cellular growth at 10 uM after 48 hrs by SRB assay; in short: as §2
[12] = system: UACC-62; experiment: Cytotoxicity against human UACC62 cells assessed as cellular growth at 10 uM after 48 hrs by SRB assay; in short: as §2
[13] = system: OVCAR-5; experiment: Cytotoxicity against human OVCAR5 cells assessed as cellular growth at 10 uM after 48 hrs by SRB assay; in short: as §2
[14] = system: NCI/ADR-RES; experiment: Cytotoxicity against human NCI/ADR-RES cells assessed as cellular growth at 10 uM after 48 hrs by SRB assay; in short: as §2
[15] = system: TK-10; experiment: Cytotoxicity against human TK10 cells assessed as cellular growth at 10 uM after 48 hrs by SRB assay; in short: as §2
[16] = system: BT-549; experiment: Cytotoxicity against human BT549 cells assessed as cellular growth at 10 uM after 48 hrs by SRB assay; in short: as §1
[17] = system: NCI-H522; experiment: Antitumor activity against human NCI-H522 cells after 48 hrs by SRB assay; conditions: NCI-H522, 48 h
In short: (§3)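 NCI60 panel in RPMI 1640 with 5% FBS and 2 mM L-glutamine. Cells were plated at 5000–40,000/well by doubling time, held 24 h, then time-zero plates were TCA-fixed. Five concentrations (10-fold or half-log dilutions of DMSO stocks) were applied for 48 h at 37 °C, 5% CO2. Cells were fixed with cold TCA (10% final adherent, 16% suspension) and stained with 0.4% SRB. Bound dye was dissolved in 10 mM Tris and read at 515 nm. GI50, TGI and LC50 were calculated per line.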

[18] = system: HCT-116; experiment: Antitumor activity against human HCT116 cells after 48 hrs by SRB assay; conditions: HCT-116, 48 h; in short: as §3
[19] = system: KM12; experiment: Antitumor activity against human KM12 cells after 48 hrs by SRB assay; conditions: KM12, 48 h; in short: as §3
[20] = system: LOX IMVI; experiment: Antitumor activity against human LOXIMVI cells after 48 hrs by SRB assay; in short: as §3
[21] = system: 786-0; experiment: Antitumor activity against human 786-0 cells after 48 hrs by SRB assay; conditions: 786-0, 48 h; in short: as §3
[22] = system: OVCAR-8; experiment: Antitumor activity against human OVCAR8 cells after 48 hrs by SRB assay; conditions: OVCAR-8, 48 h; in short: as §3
[23] = system: SF-295; experiment: Antitumor activity against human SF295 cells after 48 hrs by SRB assay; conditions: SF-295, 48 h; in short: as §3
[24] = system: SR; experiment: Antitumor activity against human SR cells after 48 hrs by SRB assay
In short: (§4)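 NCI60 panel cells grown in RPMI 1640 with 5% FBS and 2 mM L-glutamine, plated at 5000–40,000 cells/well and preincubated 24 h at 37 °C, 5% CO₂. Compound was added from DMSO at five concentrations, 10-fold or 1/2 log dilutions, then incubated 48 h.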

[25] = system: CCRF-CEM; experiment: Antitumor activity against human CCRF-CEM cells after 48 hrs by SRB assay; in short: as §3
[26] = system: SF-268; experiment: Antitumor activity against human SF268 cells after 48 hrs by SRB assay; conditions: SF-268, 48 h; in short: as §3
[27] = system: SK-MEL-28; experiment: Antitumor activity against human SK-MEL-28 cells after 48 hrs by SRB assay; conditions: SK-MEL-28, 48 h; in short: as §4
[28] = read-out: LC50 (the source's name)
[29] = read-out: pLC50 (the source's name) (converted)

## COc1cc(/C(=C2\O[C@@H]([C@H]3COC(C)(C)O3)[C@H]3OC(C)(C)O[C@@H]23)c2ccc3ccccc3c2)cc(OC)c1OC
[1]
  Activity: 40.98%
[2]
  Activity: 33.42%
[3]
  Activity: 8.05%
[4]
  Activity: 55.06%
[5]
  Activity: 30%
[6]
  Activity: 28.12%
[7]
  Activity: 58.36%
[8]
  Activity: 43.38%
[9]
  Activity: 66.92%
[10]
  Activity: 41.12%
[11]
  Activity: 38.25%
[12]
  Activity: 46.5%
[13]
  Activity: 38.17%
[14]
  Activity: 25.91%
[15]
  Activity: 22.74%
[16]
  Activity: 22.16%
[17]
  GI50: 2.26 µM
  TGI: 6.54 µM
[17]; [28]
  CC50: > 100 µM
[18]
  GI50: 2.51 µM
  LC50 (concentration giving 50% net cell kill): 20.6 µM
  TGI: 5.7 µM
[19]
  GI50: 6 µM
  LC50: > 100 µM
  TGI: > 100 µM
[20]
  GI50: 3.39 µM
  TGI: 19.8 µM
[20]; [28]
  CC50: > 100 µM
[21]
  GI50: 2.3 µM
  LC50: 8.6 µM
  TGI: 4.47 µM
[22]; read-out: GI50
  GI50: 3.69 µM
[22]; [28]
  CC50: > 100 µM
[22]; read-out: TGI
  TGI: > 100 µM
[22]; read-out: pGI50 (converted)
  GI50: 4.37 µM
[22]; [29]
  CC50: > 100 µM
[22]; read-out: pTGI
  TGI: > 100 µM
[23]; read-out: GI50
  GI50: 6.92 µM
[23]; [28]
  CC50: > 100 µM
[23]; read-out: TGI
  TGI: 52.1 µM
[23]; read-out: pGI50 (converted)
  GI50: 6.92 µM
[23]; [29]
  CC50: > 100 µM
[23]; read-out: pTGI (converted)
  TGI: 52.5 µM
[24]; read-out: GI50
  GI50: > 100 µM
[24]; [28]
  CC50: > 100 µM
[24]; read-out: TGI
  TGI: > 100 µM
[24]; read-out: pGI50 (converted)
  GI50: 100 µM
[24]; [29]
  CC50: > 100 µM
[24]; read-out: pTGI
  TGI: > 100 µM
[25]; read-out: GI50
  GI50: 48.3 µM
[25]; [28]
  CC50: > 100 µM
[25]; read-out: TGI
  TGI: > 100 µM
[25]; read-out: pGI50 (converted)
  GI50: 47.9 µM
[25]; [29]
  CC50: > 100 µM
[25]; read-out: pTGI
  TGI: > 100 µM
[26]
  LC50 (concentration killing 50% of cells relative to time zero): > 100 µM
[26]; read-out: GI50
  GI50: 3.13 µM
[26]; read-out: TGI
  TGI: 15.9 µM
[26]; read-out: pGI50 (converted)
  GI50: 3.09 µM
[26]; [29]
  CC50: > 100 µM
[26]; read-out: pTGI (converted)
  TGI: > 100 µM
[27]
  LC50 (50% lethal concentration): > 100 µM
[27]; read-out: GI50
  GI50: 2.86 µM
[27]; read-out: TGI
  TGI: 96.5 µM
[27]; read-out: pGI50 (converted)
  GI50: 2.88 µM
[27]; [29]
  CC50: > 100 µM
[27]; read-out: pTGI
  TGI: > 100 µM
